Calls of active or inactive are those of the source.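 Rule for the calls: active = EC50 for reversing nicotinamide-shortened yeast lifespan at or below a set limit; inactive = EC50 above that limit.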
These compounds were tested on S. cerevisiae DeaD BB579, nicotinamide rescue growth, OD615 48 h (assay: rescue of nicotinamide-suppressed growth of yeast BB579, dose response, yeast lifespan extension project, S. cerevisiae (AID 809)).
Method in brief: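 System: S. cerevisiae DeaD strain BB579 / Medium: Glucose-containing restrictive synthetic medium (CSMM-D), shifted from galactose / Schedule: 4 h pre-incubation, 48 h exposure at 30 °C / Technique: optical density at 615 nm (absorbance) / Read-out: culture growth as lifespan proxy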

Row | Compound | EC50
1 | O=C(CCc1ccccc1)NCCCN1CCOCC1 | > 10 µM (inactive)
2 | COc1ccc(CNC(=O)c2c(O)c3cccc4c3n(c2=O)CCC4)cc1 | > 10 µM (inactive)
3 | CN(Cc1c(O)ccc2c1oc(=O)c1ccccc12)C1CCCCC1 | > 10 µM (inactive)
4 | O=C(Oc1ccc2c(c1)OCO2)C12CC3CC(CC(C3)C1)C2 | > 10 µM (inactive)
5 | C/C(=N\NC(=O)c1cccnc1)c1c(O)cc(C)oc1=O | > 10 µM (inactive)
6 | O=S1(=O)C=C(Sc2nnc(-c3ccccc3)o2)c2ccccc21 | 9.27 µM
7 | CN(C)CC(C(=O)c1ccccc1)c1ccccc1 (configuration not stated) | 6.36 µM
8 | CCCCC(CC)Cn1c2nc3ccccc3nc2c2c(=N)oc(C)nc21 (configuration not stated) | > 10 µM (inactive)
9 | COc1cccc(C2CC3C(=O)C=CC2N3Cc2ccccc2)c1 (configuration not stated) | 6.1 µM
10 | O=C1/C(=C/c2cccnc2)CCC/C1=C\c1cccnc1 | 7.04 µM
11 | Cc1ccccc1NC(=O)c1ccccc1 | > 10 µM (inactive)
12 | O=C(Nc1nc2ccccc2n1CCN1CCOCC1)c1cn(-c2ccccc2)nc1-c1ccccc1 | > 10 µM (inactive)
13 | Oc1ccc(Br)cc1C=Nc1ccc2[nH]ncc2c1 | > 10 µM (inactive)
14 | CCNCCNC(=O)c1c(O)c2cccc3c2n(c1=O)CCC3 | 6.32 µM
15 | CCCCOC(=O)CSc1nc2c(c(=O)[nH]c(=O)n2C)n1C/C=C(\C)Cl | > 10 µM (inactive)
16 | O=C1ON=C(c2ccccc2)/C1=C/c1ccc(-c2ccccc2[N+](=O)[O-])o1 | 3.82 µM
17 | O=[N+]([O-])c1cc2oc3c(c2c(C=NCc2ccncc2)c1O)CCCC3 | 1.2 µM
18 | CCSc1nnc(NC(=O)CSc2nc(C)cc(C)n2)s1 | > 10 µM (inactive)
19 | CCOC(=O)C1=C(C)Nc2nc(=S)[nH]n2C1c1ccc(Cl)cc1 (configuration not stated) | 5.46 µM
20 | O=C1Nc2ccccc2C12OCC1(CO2)COC2(OC1)C(=O)Nc1ccccc12 (configuration not stated) | > 10 µM (inactive)
21 | COC(=O)c1sc(S(=O)(=O)Nc2ccc(Br)cc2)c(C(=O)OC)c1C | > 10 µM (inactive)
22 | O=C(NCc1ccco1)c1cc(C(=O)C2CCCCC2)c[nH]1 | > 10 µM (inactive)

Row | Compound | EC50
23 | O=C(Oc1ccc([N+](=O)[O-])cc1)c1ccc2ccccc2n1 | > 10 µM (inactive)
24 | CN(c1ccccc1)c1nc2ccsc2c(=O)s1 | > 10 µM (inactive)
25 | CCCC(=O)Nc1ccc(C(=O)NNC(=S)NC(=O)c2cccs2)cc1 | > 10 µM (inactive)
26 | CC1=CS(=O)(=O)CC1Sc1nc2ccccc2[nH]1 (configuration not stated) | > 10 µM (inactive)
27 | O=C(N/N=C/c1ccccc1)c1c(O)c2ccccc2[nH]c1=O | 0.58 µM
28 | Cc1nc(SC(C)C)[nH]c(=O)c1Cc1ccccc1 | > 10 µM (inactive)
29 | CCOC(=O)c1c(NC(=O)C2C3C=CC(C3)C2C(=O)O)sc2c1CCC(CC)C2 (configuration not stated) | > 10 µM (inactive)
30 | COC(=O)c1cc(=O)n(-c2ccccc2)c(=Nc2ccccc2)s1 | > 10 µM (inactive)
31 | CCCCNC(=O)/C(C#N)=C/c1cccnc1 | 9.27 µM
32 | COc1ccc(C(C)NC(=O)c2ccccc2)cc1 (configuration not stated) | > 10 µM (inactive)
33 | CCCCCCC1C(C#N)=C(N)OC2=C1C(=O)CC(C)(C)C2 (configuration not stated) | > 10 µM (inactive)
34 | Cc1ccnc(-n2c(C)cc(/C=C3\C(=O)NC(=S)N(C)C3=O)c2C)c1 | > 10 µM (inactive)
35 | Cc1ccc(NC(=O)CN2CCN(CCN=CC3=C(O)CC(c4ccccc4)CC3=O)CC2)cc1 (configuration not stated) | 9.58 µM
36 | Fc1cccc2sc(Nc3nnc(-c4ccco4)o3)nc12 | 0.24 µM
37 | O=S(=O)(CCSc1ccccn1)c1nc2ccccc2s1 | 5.84 µM
38 | Cc1nn(-c2c(Cl)cc(Cl)cc2Cl)c(=O)c2ccccc12 | 6.34 µM
39 | COc1ccc(OC)c(NC(=S)N2CCN(C/C=C/c3ccccc3)CC2)c1 | > 10 µM (inactive)
40 | COc1ccc(CCN2C(=O)C(O)=C(C(=O)c3ccco3)C2c2cccs2)cc1OC (configuration not stated) | 8.94 µM
41 | O=C(Nc1scc(-c2ccc(F)cc2)c1C(=O)O)c1ccco1 | 3.15 µM
42 | CS(=O)(=O)c1nc(-c2cccs2)cc(C(F)(F)F)n1 | 3.91 µM
43 | CCCn1[nH]cc(SC)c(=O)c1=O | 8.67 µM
44 | CCCCN(CCCC)c1ccc(C(=O)c2ccccc2C(=O)O)c(O)c1 | 6.81 µM

Row | Compound | EC50
45 | CCCCCC1CC1C(=O)N/N=C/c1ccc(N(C)C)cc1 (configuration not stated) | > 10 µM (inactive)
46 | CCOC(=O)c1ccccc1N1C(=O)CSC1=S | > 10 µM (inactive)
47 | COc1ccc(-c2cc(C(F)(F)F)nc(S(C)(=O)=O)n2)cc1OC | 8.76 µM
48 | CS(=O)(=O)c1nc(-c2ccco2)cc(C(F)(F)F)n1 | 4.01 µM
49 | CCCCCSc1nc2c(c(=O)[nH]c(=O)n2C)n1C | > 10 µM (inactive)
50 | COc1ccc(/C=N/NC(=O)c2csc(-n3nc(C)cc3C(F)(F)F)n2)cc1 | > 10 µM (inactive)
51 | c1ccc(-c2c(-c3ccccc3)n(Cc3ccco3)c3ncnc(NCCCn4ccnc4)c23)cc1 | 1.98 µM
52 | COc1cc(Br)cc(-c2nc3c(c(=O)[nH]c(=O)n3Cc3ccccc3)n2C)c1O | > 10 µM (inactive)
53 | CCN1CCCC1CNC(=O)COc1cc(=O)n(C)c2ccccc12 (configuration not stated) | > 10 µM (inactive)
54 | CS(=O)(=O)Oc1ccc(Br)cc1/C=C1/N=C(c2ccco2)OC1=O | > 10 µM (inactive)
55 | CN(C)/C=C(/C(=O)c1ccc(Cl)cc1Cl)S(=O)(=O)c1ccc(Cl)cc1 | 5.49 µM
56 | COc1ccc2c3c(cccc13)C(=O)N(O)C2=O | 2.08 µM
57 | COc1ccc2c(=O)c3c(=O)n(Cc4ccco4)c(-c4ccco4)nc3oc2c1 | 9.69 µM
58 | O=Cc1ccccc1OS(=O)(=O)c1ccccc1 | 9.56 µM
59 | CCOC(=O)C(=Cc1ccc(F)cc1)C(=O)OCC | 6.7 µM
60 | Cc1nc2ccccc2n1-c1ccccc1 | > 10 µM (inactive)
61 | O=c1c(-c2ccc(Cl)cc2)[n+]([O-])c2ccccc2n1OCc1ccccn1 | > 10 µM (inactive)
62 | O=C(NCc1ccco1)c1c(O)c2cccc3c2n(c1=O)CCC3 | 5.98 µM
63 | COc1cccc(CSc2nc3ccccc3cc2C=O)c1 | 8.96 µM
64 | O=S1(=O)C=C(Sc2nc3ccccc3s2)c2ccccc21 | > 10 µM (inactive)
65 | COCCn1c(SCC(=O)Nc2ccc(C)cc2)nc2c(oc3ccccc32)c1=O | > 10 µM (inactive)
66 | Cc1ccc(C)c(N2CCN(S(=O)(=O)c3c(C)noc3/C=C/N(C)C)CC2)c1 | > 10 µM (inactive)

Row | Compound | EC50
67 | Cc1cc(C)n(-c2ccc(OCC(=O)O)nn2)n1 | > 10 µM (inactive)
68 | COc1ccccc1CN(Cc1nc2ccccc2c(=O)[nH]1)C(=O)Nc1cccc(C)c1 | > 10 µM (inactive)
69 | C=CCn1c(-c2ccc(OC)cc2)csc1=Nc1c(C)n(C)n(-c2ccccc2)c1=O | > 10 µM (inactive)
70 | COc1cnc(-c2ccccn2)nc1Sc1cccc(Cl)c1 | 4.44 µM
71 | Cc1c(O)c(S(=O)c2ccccc2)c(=O)n(-c2ccccc2)c1-c1ccccc1 (configuration not stated) | 4.32 µM
72 | CCCC(=O)Nc1ccccc1Sc1ncnc2scc(-c3ccccc3)c12 | > 10 µM (inactive)
73 | O=C(Nc1cccnc1)c1c(O)c2cccc3c2n(c1=O)CC3 | 4.44 µM
74 | ClC(Cl)(c1nnnn1-c1ccccc1)c1nnnn1-c1ccccc1 | > 10 µM (inactive)
75 | CC1=NN(c2ccc(C(F)(F)F)cn2)C(=O)C1 | > 10 µM (inactive)
76 | Cc1cc(C)c(S(=O)(=O)c2ccccc2)c(OC(=O)c2cc(F)c(F)cc2Cl)n1 | 7.24 µM
77 | O=C(c1ccccc1)C(CN1CCCC1)c1ccccc1 (configuration not stated) | 9.14 µM
78 | Cc1[nH]nc2nc3c(c(OC(=O)c4ccccc4)c12)c(=O)n(C)c(=O)n3C | 1.75 µM
79 | CC(=O)Nc1ccc(C(=O)CSc2nnc(-c3ccc(O)cc3)n2CC2CCCO2)cc1 (configuration not stated) | > 10 µM (inactive)
80 | O=S(=O)(Nc1nc2ccccc2nc1Cl)c1ccc2ccccc2c1 | 7.25 µM
81 | CCOC(=O)/C(=C\c1cn(C)c2ccccc12)[N+](=O)[O-] | 3.11 µM
82 | C/C=C/Cn1c(N2CCCCCC2)nc2c1c(=O)[nH]c(=O)n2C | > 10 µM (inactive)
83 | CC(C)CN=C(NS(=O)(=O)c1ccccc1)C(Cl)(Cl)Cl | 3.99 µM
84 | CN1CCN(C(=S)Nc2cc([N+](=O)[O-])ccc2Cl)CC1 | > 10 µM (inactive)
85 | Cn1c(SCC(=O)N2CCCc3ccccc32)nnc1-c1c[nH]c2ccccc12 | > 10 µM (inactive)
86 | Cc1ccc(S(=O)(=O)Nc2ccccc2/C=N/c2nc3ccccc3n2C(C)C)cc1 | > 10 µM (inactive)
87 | COc1ccc(OC)c(C2C(C(C)=O)=C(O)C(=O)N2Cc2cccnc2)c1 (configuration not stated) | > 10 µM (inactive)
88 | Nc1sc(-c2ccccc2)cc1C(=O)O | > 10 µM (inactive)

Row | Compound | EC50
89 | CCOc1ccccc1/C=c1\sc2ncnn2c1=O | 7.17 µM
90 | CCCC(=Nc1ccccc1OC)C1=C(O)CC(c2ccccc2)CC1=O (configuration not stated) | 3.21 µM
91 | O=c1[nH]c2ccccc2nc1Cc1ccccc1 | > 10 µM (inactive)
92 | O=C(O)c1cccc2c1C(=O)N(C1CCCCC1)C2 | 4.22 µM
93 | CC1(C)CC(=O)C(C(=O)Cc2ccccc2[N+](=O)[O-])C(=O)C1 | 4.3 µM
94 | COC(=O)CCS(=O)(=O)c1nc(-c2ccccc2)cc(C(F)(F)F)n1 | 1.99 µM
95 | CCOC(=O)c1cnc(-c2ccccc2)nc1Oc1ccc(Cl)cc1 | > 10 µM (inactive)
96 | CC(C)c1ccc2occ(-c3nn[nH]n3)c(=O)c2c1 | 6.44 µM
97 | CC(C)c1nnc(NC(=O)c2c(O)c3cccc4c3n(c2=O)CCC4)s1 | 4.31 µM
98 | CCC(C)OC(=O)C1C(c2ccccc2)C(C(=O)O)C1c1ccccc1 (configuration not stated) | 8.26 µM
99 | O=c1[nH]c2ccccc2nc1C(Cl)c1ccccc1 (configuration not stated) | 9.79 µM
100 | CC1CCCN(c2nc3ccccc3nc2C(C#N)C(=O)OC2CCCCC2)C1 (configuration not stated) | > 10 µM (inactive)
101 | O=C(COc1ccc2ccccc2c1)Nc1cccc(C(=O)Nc2ccccc2C(=O)O)c1 | 8.35 µM
102 | CCCCSc1[nH]c(=O)c(C(=O)OCC)cc1C#N | 6.45 µM
103 | CCOc1ccc(NCc2nc3ccccc3n2CCOc2ccccc2)cc1 | 3.28 µM
104 | CS(=O)(=O)c1nc(-c2ccccc2)cc(C(F)(F)F)n1 | 3.32 µM
105 | COc1ccc(/C(O)=C/C(=O)C(=O)Nc2c(C)n(C)n(-c3ccccc3)c2=O)cc1 | 5.85 µM
106 | O=C(NCc1cccnc1)c1ccc(S(=O)(=O)N2CCCCC2)cc1 | > 10 µM (inactive)
107 | C=C1C(=O)C=C2CN(C(=O)c3ccccc3)[C@@](Cc3ccc(F)cc3)(C(=O)OC)[C@@H]12 | > 10 µM (inactive)

Source: PubChem BioAssay AID809 (SRMLSC, 2007)
